From ChEMBL document CHEMBL4665800, “Biased Agonism at Nociceptin/Orphanin FQ Receptors: A Structure Activity Study on N/OFQ(1-13)-NH” (J Med Chem, 2020)
Starred links: 1 amine or outer side, 2 acyl side, 3 side chain; linkers in the order of their positions; H or OH if unused. Positions of bridges follow the written chain, without caps; N, C: chain ends. Non-standard residues stand in square brackets, D forms with d. Residues, ends and D or L forms follow the SMILES beside them. Chains are numbered I, II in the order given. *: point of attachment. X1 = CCCCCCCCCCCCCCCC(=O)NCCCN1C(=O)CC(*)C1=O; X2 = O=C1CC([*:1])C(=O)N1CCCC(=O)[*:2]; Ac5c = NC1(C(=O)O)CCCC1; Ac3c = NC1(C(=O)O)CC1; Aib = CC(C)(N)C(=O)O

What was measured:
Nociceptin receptor [1] = target: T1, Nociceptin receptor (Homo sapiens, UniProt P41146); test: Agonist activity at NOP (unknown origin) expressed in HEK293 cell membranes co-expressing Gbeta1-RGFP protein assessed as induction of G protein activation incubated for 15 mins by BRET assay; format: cell-based
In short: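 Membranes (3 μg protein) from HEK293 cells stably co-expressing NOP-RLuc and Gβ1-RGFP, in DPBS. Coelenterazine 5 μM final; ligands in PBS–BSA 0.01%. BRET ratio (RGFP 510 nm / RLuc 460 nm) read 15 min after agonist, room temperature. Values are vehicle-subtracted stimulated BRET ratio. Mean of five experiments in duplicate.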

Nociceptin receptor [2] = target: T1, Nociceptin receptor; test: Agonist activity at NOP (unknown origin) […] assessed as induction of beta-arrestin2 activation incubated for 15 mins by BRET assay; format: cell-based, HEK293
Nociceptin receptor [3] = target: T1, Nociceptin receptor; test: Bias factor, selectivity for agonist activity at NOP (unknown origin) expressed in HEK293 cell membranes co-expressing beta-arrestin2-RGFP protein assessed as induction of beta-arrestin2 activation to agonist activity at NOP (unknown origin) expressed in HEK293 cell membranes co-expressing Gbeta1-RGFP protein assessed as induction of G protein activation; format: cell-based
In short: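 Concentration–response curves in the NOP G protein and β-arrestin 2 BRET assays were fitted to the Black–Leff operational model. Mean of at least five experiments with 95% confidence limits.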

T1 sequence (P41146 whole entry): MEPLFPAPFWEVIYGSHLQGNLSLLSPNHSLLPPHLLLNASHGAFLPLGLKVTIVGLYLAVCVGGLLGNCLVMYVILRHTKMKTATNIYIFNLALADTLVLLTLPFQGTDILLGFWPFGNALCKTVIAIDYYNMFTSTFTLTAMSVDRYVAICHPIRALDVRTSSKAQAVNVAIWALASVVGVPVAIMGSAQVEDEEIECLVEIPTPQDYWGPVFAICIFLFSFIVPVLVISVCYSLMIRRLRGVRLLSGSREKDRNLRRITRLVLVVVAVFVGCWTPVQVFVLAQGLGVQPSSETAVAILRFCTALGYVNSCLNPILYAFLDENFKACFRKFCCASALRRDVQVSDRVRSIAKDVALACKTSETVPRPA

Row | Compound | EC50 (Nociceptin receptor [1]) [nM] | EC50 (Nociceptin receptor [2]) [nM] | Selectivity Index (Nociceptin receptor [3])
1 | H-FGGFTAARKSARK-NH2 | 21.9 | 79.4 | 0.04
2 | CCCCCCCCCCCCCCCC(=O)NCCCN1C(=O)CC(SC[C@H](NC(=O)[C@H](CO)NC(=O)[C@H](CCCCN)NC(=O)[C@H](CCCNC(=N)N)NC(=O)[C@H](C)NC(=O)CNC(=O)[C@@H](NC(=O)[C@H](Cc2ccccc2)NC(=O)CNC(=O)CNC(=O)[C@@H](N)Cc2ccccc2)[C@@H](C)O)C(=O)N[C@@H](CCCNC(=N)N)C(=O)N[C@@H](CCCCN)C(N)=O)C1=O (some centres not stated) (H-FGGFTGARKSC(X1)RK-NH2) | 0.437 | 34.7 | 1.11
3 | CCCCCCCCCCCCCCCC(=O)NCCCN1C(=O)CC(SC[C@H](NC(=O)[C@H](CCCNC(=N)N)NC(=O)[C@H](C)NC(=O)[C@H](CO)NC(=O)[C@H](CCCCN)NC(=O)[C@H](CCCNC(=N)N)NC(=O)[C@H](C)NC(=O)CNC(=O)[C@@H](NC(=O)[C@H](Cc2ccccc2)NC(=O)CNC(=O)CNC(=O)[C@@H](N)Cc2ccccc2)[C@@H](C)O)C(N)=O)C1=O (some centres not stated) (H-FGGFTGARKSARC(X1)-NH2) | 1.26 | 55 | 0.7
4 | C[C@H](NC(=O)CNC(=O)[C@@H](NC(=O)[C@H](Cc1ccccc1)NC(=O)CNC(=O)CNC(=O)[C@@H](N)Cc1ccccc1)[C@@H](C)O)C(=O)N[C@@H](CCCNC(=N)N)C(=O)N[C@@H](CCCCN)C(=O)N[C@@H](CO)C(=O)N[C@@H](C)C(=O)N[C@@H](CCCNC(=N)N)C(=O)N[C@@H](CCCCN)C(=O)N[C@@H](CSC1CC(=O)N(CCCC(=O)NCC(=O)N[C@@H](CCCCN)C(=O)NCC(=O)N[C@@H](CCCCN)C(=O)NCC(=O)N[C@@H](CCCCN)C(=O)NCC(=O)N[C@@H](CCCCN)C(=O)NCC(=O)N[C@@H](CCCCN)C(=O)NCC(=O)N[C@@H](CCCCN)C(N)=O)C1=O)C(N)=O (some centres not stated) (I: H-FGGFTGARKSARKC-NH2 / II: GKGKGKGKGKGK-NH2; linker I:14-II:N via X2) | 1.1 | 14.5 | 1.11
5 | H-FGGFAGARKSARK-NH2 | 75.9 | 741 | 0.4
6 | CCCCCCCCCCCCCCCC(=O)NCCCN1C(=O)CC(SC[C@H](NC(=O)[C@H](CCCCN)NC(=O)[C@H](CCCNC(=N)N)NC(=O)[C@H](C)NC(=O)CNC(=O)[C@@H](NC(=O)[C@H](Cc2ccccc2)NC(=O)CNC(=O)CNC(=O)[C@@H](N)Cc2ccccc2)[C@@H](C)O)C(=O)N[C@@H](C)C(=O)N[C@@H](CCCNC(=N)N)C(=O)N[C@@H](CCCCN)C(N)=O)C1=O (some centres not stated) (H-FGGFTGARKC(X1)ARK-NH2) | 0.288 | 19.1 | 0.91
7 | H-FGAFTGARKSARK-NH2 | 13.2 | 28.8 | -0.21
8 | C[C@H](NC(=O)CNC(=O)[C@@H](NC(=O)[C@H](Cc1ccccc1)NC(=O)CNC(=O)CNC(=O)[C@@H](N)Cc1ccccc1)[C@@H](C)O)C(=O)N[C@@H](CCCNC(=N)N)C(=O)N[C@@H](CCCCN)C(=O)N[C@@H](CO)C(=O)NC1(C(=O)N[C@@H](CCCNC(=N)N)C(=O)N[C@@H](CCCCN)C(N)=O)CCCC1 (H-FGGFTGARKS[Ac5c]RK-NH2) | – | – | 0.31
9 | H-FGGFVGARKSARK-NH2 | 11.5 | 41.7 | 0.09
10 | C[C@H](NC(=O)CNC(=O)[C@@H](NC(=O)[C@H](Cc1ccccc1)NC(=O)CNC(=O)CNC(=O)[C@@H](N)Cc1ccccc1)[C@@H](C)O)C(=O)N[C@@H](CCCNC(=N)N)C(=O)N[C@@H](CCCCN)C(=O)N[C@@H](CO)C(=O)N[C@@H](C)C(=O)N[C@@H](CCCNC(=N)N)C(=O)N[C@@H](CCCCN)C(=O)N[C@@H](CSC1CC(=O)N(CCCC(=O)N[C@@H](CCCCN)C(=O)N[C@@H](CCCCN)C(=O)N[C@@H](CCCCN)C(=O)N[C@@H](CCCCN)C(=O)N[C@@H](CCCCN)C(=O)N[C@@H](CCCCN)C(N)=O)C1=O)C(N)=O (some centres not stated) | 0.0871 | 6.03 | 0.83
11 | C[C@H](NC(=O)[C@H](CO)NC(=O)[C@H](CCCCN)NC(=O)[C@H](CCCNC(=N)N)NC(=O)C1(NC(=O)CNC(=O)[C@@H](NC(=O)[C@H](Cc2ccccc2)NC(=O)CNC(=O)CNC(=O)[C@@H](N)Cc2ccccc2)[C@@H](C)O)CCCC1)C(=O)N[C@@H](CCCNC(=N)N)C(=O)N[C@@H](CCCCN)C(N)=O (H-FGGFTG[Ac5c]RKSARK-NH2) | – | – | 0.08
12 | C[C@H](NC(=O)CCCN1C(=O)CC(SC[C@H](NC(=O)[C@H](CCCCN)NC(=O)[C@H](CCCNC(=N)N)NC(=O)[C@H](C)NC(=O)[C@H](CO)NC(=O)[C@H](CCCCN)NC(=O)[C@H](CCCNC(=N)N)NC(=O)[C@H](C)NC(=O)CNC(=O)[C@@H](NC(=O)[C@H](Cc2ccccc2)NC(=O)CNC(=O)CNC(=O)[C@@H](N)Cc2ccccc2)[C@@H](C)O)C(N)=O)C1=O)C(=O)N[C@@H](Cc1cnc[nH]1)C(=O)N[C@@H](C)C(=O)N[C@@H](Cc1cnc[nH]1)C(=O)N[C@@H](C)C(=O)N[C@@H](Cc1cnc[nH]1)C(=O)N[C@@H](C)C(=O)N[C@@H](Cc1cnc[nH]1)C(=O)N[C@@H](C)C(=O)N[C@@H](Cc1cnc[nH]1)C(=O)N[C@@H](C)C(=O)N[C@@H](Cc1cnc[nH]1)C(N)=O (some centres not stated) (I: H-FGGFTGARKSARKC-NH2 / II: AHAHAHAHAHAH-NH2; linker I:14-II:N via X2) | 7.94 | 9.33 | -0.05
13 | C[C@H](NC(=O)CNC(=O)[C@@H](NC(=O)[C@H](Cc1ccccc1)NC(=O)CNC(=O)CNC(=O)[C@@H](N)Cc1ccccc1)[C@@H](C)O)C(=O)N[C@@H](CCCNC(=N)N)C(=O)N[C@@H](CCCCN)C(=O)N[C@@H](CO)C(=O)N[C@@H](C)C(=O)N[C@@H](CCCNC(=N)N)C(=O)N[C@@H](CCCCN)C(=O)N[C@@H](CSC1CC(=O)N(CCCC(=O)NCC(=O)N[C@@H](CC(=O)O)C(=O)NCC(=O)N[C@@H](CC(=O)O)C(=O)NCC(=O)N[C@@H](CC(=O)O)C(=O)NCC(=O)N[C@@H](CC(=O)O)C(=O)NCC(=O)N[C@@H](CC(=O)O)C(=O)NCC(=O)N[C@@H](CC(=O)O)C(N)=O)C1=O)C(N)=O (some centres not stated) (I: H-FGGFTGARKSARKC-NH2 / II: GDGDGDGDGDGD-NH2; linker I:14-II:N via X2) | 17.8 | 49 | 0.81
14 | C[C@H](NC(=O)CCCN1C(=O)CC(SC[C@H](NC(=O)[C@H](CCCCN)NC(=O)[C@H](CCCNC(=N)N)NC(=O)[C@H](C)NC(=O)[C@H](CO)NC(=O)[C@H](CCCCN)NC(=O)[C@H](CCCNC(=N)N)NC(=O)[C@H](C)NC(=O)CNC(=O)[C@@H](NC(=O)[C@H](Cc2ccccc2)NC(=O)CNC(=O)CNC(=O)[C@@H](N)Cc2ccccc2)[C@@H](C)O)C(N)=O)C1=O)C(=O)N[C@@H](CC(=O)O)C(=O)N[C@@H](C)C(=O)N[C@@H](CC(=O)O)C(=O)N[C@@H](C)C(=O)N[C@@H](CC(=O)O)C(=O)N[C@@H](C)C(=O)N[C@@H](CC(=O)O)C(=O)N[C@@H](C)C(=O)N[C@@H](CC(=O)O)C(=O)N[C@@H](C)C(=O)N[C@@H](CC(=O)O)C(N)=O (some centres not stated) (I: H-FGGFTGARKSARKC-NH2 / II: ADADADADADAD-NH2; linker I:14-II:N via X2) | 24 | 93.3 | 0.51
15 | C[C@H](NC(=O)CNC(=O)[C@@H](NC(=O)[C@H](Cc1ccccc1)NC(=O)CNC(=O)CNC(=O)[C@@H](N)Cc1ccccc1)[C@@H](C)O)C(=O)N[C@@H](CCCNC(=N)N)C(=O)N[C@@H](CCCCN)C(=O)N[C@@H](CO)C(=O)NC(C)(C)C(=O)N[C@@H](CCCNC(=N)N)C(=O)N[C@@H](CCCCN)C(N)=O (H-FGGFTGARKS[Aib]RK-NH2) | – | – | 0.29
16 | H-FGGFNGARKSARK-NH2 | 9.33 | 27.5 | –
17 | C[C@H](NC(=O)CNC(=O)[C@@H](NC(=O)[C@H](Cc1ccccc1)NC(=O)CNC(=O)CNC(=O)[C@@H](N)Cc1ccccc1)[C@@H](C)O)C(=O)N[C@@H](CCCNC(=N)N)C(=O)N[C@@H](CCCCN)C(=O)N[C@@H](CO)C(=O)N[C@@H](C)C(=O)N[C@@H](CCCNC(=N)N)C(=O)N[C@@H](CCCCN)C(=O)N[C@@H](CSC1CC(=O)N(CCCC(=O)NCC(=O)N[C@@H](Cc2cnc[nH]2)C(=O)NCC(=O)N[C@@H](Cc2cnc[nH]2)C(=O)NCC(=O)N[C@@H](Cc2cnc[nH]2)C(=O)NCC(=O)N[C@@H](Cc2cnc[nH]2)C(=O)NCC(=O)N[C@@H](Cc2cnc[nH]2)C(=O)NCC(=O)N[C@@H](Cc2cnc[nH]2)C(N)=O)C1=O)C(N)=O (some centres not stated) (I: H-FGGFTGARKSARKC-NH2 / II: GHGHGHGHGHGH-NH2; linker I:14-II:N via X2) | 4.27 | 12.6 | 0.17
18 | CCCCCCCCCCCCCCCC(=O)NCCCN1C(=O)CC(SC[C@H](NC(=O)[C@H](C)NC(=O)[C@H](CO)NC(=O)[C@H](CCCCN)NC(=O)[C@H](CCCNC(=N)N)NC(=O)[C@H](C)NC(=O)CNC(=O)[C@@H](NC(=O)[C@H](Cc2ccccc2)NC(=O)CNC(=O)CNC(=O)[C@@H](N)Cc2ccccc2)[C@@H](C)O)C(=O)N[C@@H](CCCCN)C(N)=O)C1=O (some centres not stated) (H-FGGFTGARKSAC(X1)K-NH2) | 0.525 | 22.4 | –
19 | C[C@H](NC(=O)[C@H](CO)NC(=O)[C@H](CCCCN)NC(=O)[C@H](CCCNC(=N)N)NC(=O)C1(NC(=O)CNC(=O)[C@@H](NC(=O)[C@H](Cc2ccccc2)NC(=O)CNC(=O)CNC(=O)[C@@H](N)Cc2ccccc2)[C@@H](C)O)CC1)C(=O)N[C@@H](CCCNC(=N)N)C(=O)N[C@@H](CCCCN)C(N)=O (H-FGGFTG[Ac3c]RKSARK-NH2) | – | – | 0.4
